From ChEMBL document CHEMBL1141642, “Rate enhancement of the oxidative folding of lysozyme by the use of aromatic thiol containing redox buffers” (Bioorg Med Chem, 2008)

Legend:
[1] = Dissociation constant, pKa of the compound; type: physicochemical
Gallus gallus [2] = organism: Gallus gallus; test: Effect on reduced chicken lysozyme folding activity assessed as maximal activity at 20 mM at pH 7; parameters: scale not given: the % may be the effect or the level left
In short: (§1)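 Denatured reduced lysozyme diluted 100-fold to 7 µM into deoxygenated 0.1 M Bis–Tris propane pH 7.0, 1 mM EDTA, 0.5 M GdnHCl, 0.2 mM GSSG plus aromatic thiol, 25 °C. Timed aliquots assayed for lytic activity on M. lysodeikticus (decrease in 450 nm scattering over 2 min). Fit to y=A(1−e^−kt), A = maximal %activity; at least seven independent assays on separate days.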

Gallus gallus [3] = organism: Gallus gallus; test: Effect on reduced chicken lysozyme folding activity assessed as maximal activity at 15 mM at pH 6; parameters: scale not given: the % may be the effect or the level left
In short: (§2)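 Denatured reduced lysozyme (DTE-reduced in 6 M GdnHCl, desalted) diluted 100-fold to 7 µM (0.1 mg/mL) into deoxygenated 0.1 M Bis–Tris pH 6.0, 1 mM EDTA, 0.5 M GdnHCl, 0.2 mM GSSG plus aromatic thiol, 25 °C. Aliquots assayed over time by lysis of M. lysodeikticus (450 nm light scattering, 2 min slope). Curves fit to y=A(1−e^−kt), A = maximal %activity; at least four assays on separate days, standard deviation.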

Gallus gallus [4] = organism: Gallus gallus; test: Effect on reduced chicken lysozyme folding activity assessed as maximal activity at 8 mM at pH 7; parameters: scale not given: the % may be the effect or the level left; in short: as §1
Gallus gallus [5] = organism: Gallus gallus; test: Effect on reduced chicken lysozyme folding activity assessed as maximal activity at 8 mM at pH 6; parameters: scale not given: the % may be the effect or the level left; in short: as §2
Gallus gallus [6] = organism: Gallus gallus; test: Effect on reduced chicken lysozyme folding activity assessed as maximal activity at 15 mM at pH 7; parameters: scale not given: the % may be the effect or the level left; in short: as §1
Gallus gallus [7] = organism: Gallus gallus; test: Effect on reduced chicken lysozyme folding activity assessed as maximal activity at 20 mM at pH 6; parameters: scale not given: the % may be the effect or the level left; in short: as §2

Structure (SMILES) | pKa [1] | Activity (Gallus gallus [2]) [%] | Activity (Gallus gallus [3]) [%] | Activity (Gallus gallus [4]) [%] | Activity (Gallus gallus [5]) [%] | Activity (Gallus gallus [6]) [%] | Activity (Gallus gallus [7]) [%]
O=S(=O)(O)c1ccc(S)cc1 | 5.7 | 62 | 50 |  |  |  | 
O=C(O)c1ccc(S)cc1 | 5.95 |  |  | 70 | 60 |  | 
O=P(O)(O)Cc1ccc(S)cc1 | 6.6 |  |  |  | 67 | 67 | 
C[N+](C)(C)Cc1ccc(S)cc1 | 5.5 | 72 |  |  |  |  | 85
O=C(O)Cc1ccc(S)cc1 |  |  |  | 45 | 16 |  | 
